ChEMBL document CHEMBL3232936, “Synthesis, biological activity, distribution and membrane permeability of novel spiro-thiazines as potent neuroprotectors” (Eur J Med Chem, 2014)

What was measured:
[1] = Partition coefficient, log D of the compound in n-octanol-buffer at pH 7.4 by isothermal saturation method; type: physicochemical
How it was run: (§1)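 Isothermal saturation method at 25 °C, partitioning between n-octanol or n-hexane and phosphate buffer pH 7.4 (KH2PO4, Na2HPO4, NaCl, NaN3). Compound concentrations measured spectrophotometrically against calibration curves; coefficient taken as the ratio of concentration in the organic phase to that in buffer.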

[2] = Partition coefficient, log D of the compound in hexane-buffer at pH 7.4 by isothermal saturation method; type: physicochemical; how it was run: as §1
Brain [3] = assay: Inhibition of glutamate-induced [45Ca2+] uptake in synaptosomes in rat brain cortex after 5 mins by scintillation counting; type: functional, subcellular
How it was run: (§2)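 Synaptosomal P2 fraction from brain cortex of 8–11-day-old rats, suspended in buffer A (132 mM NaCl, 5 mM KCl, 5 mM HEPES, pH 7.4) and kept at 0 °C. Glutamate-stimulated 45Ca2+ uptake with test compound, 5 min at 37 °C. Stopped by GF/B filtration, three washes with cold buffer B (145 mM KCl, 10 mM Tris, 5 mM Trilon B), scintillation counting. Initial screen at 100 µM; concentration dependence followed when inhibition reached 50% or more. MK-801 positive control.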

Brain [4] = assay: Inhibition of glutamate-induced [45Ca2+] uptake in synaptosomes in rat brain cortex assessed as biological activity coefficients (K43/21) after 5 mins by scintillation counting relative to control; type: functional, subcellular; set-up: concentration or dose not given beside the values; how it was run: as §2
[5] = Apparent permeability of the compound across phospholipid vesicle-based barrier; type: physicochemical; settings: not told
How it was run: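 Phospholipid vesicle-based barrier from egg phosphatidylcholine liposomes (6% w/v in phosphate buffer with 10% v/v ethanol), extruded onto 0.65 µm mixed cellulose ester filter inserts (0.33 cm²). Donor: compound in pH 7.4 phosphate buffer; acceptor: same buffer. Room temperature, no agitation, 12–24 h, inserts moved to fresh buffer. UV-absorbance read-out; Papp from steady-state flux under sink conditions; at least triplicate, mean ± SD.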

Row | logD [1] | logD [2] | IC50 (Brain [3]) | Papp [5] | Compound | Activity (Brain [4])
1 | 1.88 | -0.52 |  | 2.04 ×10⁻⁶ cm/s | Nc1ccc(NC2=NCCC3(CCCCC3)S2)cc1 | 115%
2 | 1.56 | 1.48 | 31.6 µM | 5.67 ×10⁻⁶ cm/s | Cc1ccc(NC2=NCCC3(CCCCC3)S2)cc1 | 20.4%
3 | 2.31 | 1.75 | 11.7 µM | 41 ×10⁻⁶ cm/s | CCc1ccc(NC2=NCCC3(CCCCC3)S2)cc1 | 0%
4 | 1.57 | 1.45 | 6.2 µM | 15.7 ×10⁻⁶ cm/s | CC(C)c1ccc(NC2=NCCC3(CCCCC3)S2)cc1 | 0%
5 | 1.96 |  |  | 1.72 ×10⁻⁶ cm/s | Oc1ccc(NC2=NCCC3(CCCCC3)S2)cc1 | 73.5%
6 | 2.5 | 1.34 | 35.5 µM | 27.8 ×10⁻⁶ cm/s | Clc1ccc(NC2=NCCC3(CCCCC3)S2)cc1 | 12.7%
7 | 0.8 | 1.45 | 85.1 µM | 1.11 ×10⁻⁶ cm/s | COc1ccc(NC2=NCCC3(CCCCC3)S2)cc1 | 45.7%
8 | 2.53 | 1.36 |  | 90.3 ×10⁻⁶ cm/s | Brc1ccc(NC2=NCCC3(CCCCC3)S2)cc1 | 56.5%
9 | 1.97 | 1.88 | 81.3 µM | 2.55 ×10⁻⁶ cm/s | CC(=O)c1ccc(NC2=NCCC3(CCCCC3)S2)cc1 | 45.1%

Continued, compound first:

Row | Compound | logD [1] | logD [2] | IC50 (Brain [3]) | Papp [5] | Activity (Brain [4])
10 | CCc1cccc(CC)c1NC1=NCCC2(CCCCC2)S1 | 1.88 | 1.28 | 7.9 µM | 21.6 ×10⁻⁶ cm/s | 3.5%
11 | Fc1ccc(NC2=NCCC3(CCCCC3)S2)cc1Cl | 2.03 | 0.95 |  | 7.36 ×10⁻⁶ cm/s | 81.5%
12 | Cc1cccc(C(C)C)c1NC1=NCCC2(CCCCC2)S1 | 2.36 | 1.5 | 20.9 µM | 9.04 ×10⁻⁶ cm/s | 5.4%
13 | O=C(NC1=NCCC2(CCCCC2)S1)c1ccccc1 | 1.55 | 1.51 |  | 3.18 ×10⁻⁶ cm/s | 78.1%
14 | Cc1ccc(NC2=NCCC3(CCCCC3)S2)cc1Cl | 2.44 | 0.91 | 89.1 µM | 23.9 ×10⁻⁶ cm/s | 45.9%
15 | CCNC1=NCCC2(CCCCC2)S1 | 1.38 | 0.72 |  | 8.78 ×10⁻⁶ cm/s | 65.3%
16 | FC(F)(F)c1ccc(NC2=NCCC3(CCCCC3)S2)cc1 | 2.18 | 1.31 | 77.6 µM | 3.06 ×10⁻⁶ cm/s | 42.1%
17 | CNC1=NCCC2(CCCCC2)S1 | 0.88 | 0.91 |  | 2.7 ×10⁻⁶ cm/s | 134%
18 | NC1=NCCC2(CCCCC2)S1 | 1.57 | 1.22 |  | 7.33 ×10⁻⁶ cm/s | 91.4%
19 | CC(=O)c1cccc(NC2=NCCC3(CCCCC3)S2)c1 | 2.37 | 1.31 |  | 74.7 ×10⁻⁶ cm/s | 67.3%
20 | c1ccc(NC2=NCCC3(CCCCC3)S2)cc1 | 1.02 | 1.69 | 63.1 µM | 1.81 ×10⁻⁶ cm/s | 33.2%
21 | Cc1cc(C)c(NC2=NCCC3(CCCCC3)S2)c(C)c1 | 2.05 | 1.48 | 9.3 µM | 11.3 ×10⁻⁶ cm/s | 2.6%
22 | Clc1ccc(NC2=NCCC3(CCCCC3)S2)cc1Cl | 2.45 | 1.24 |  | 3.1 ×10⁻⁶ cm/s | 76.9%
